Measured values as given in ChEMBL document CHEMBL1909611, “Identification and SAR of selective inducible nitric oxide synthase (iNOS) dimerization inhibitors” (Bioorg Med Chem Lett, 2011).
pEC50, pIC50: −log10 of the molar value. Active and inactive are the calls of the source. The calls are words filed in the database; no cut-off is given here.

How the values were obtained:
Nitric oxide synthase 3 = biological target: T1, Nitric oxide synthase 3 (Homo sapiens, UniProt P29474); test: Inhibition of human eNOS expressed in HEK293 cells assessed as inhibition A23187-induced nitric oxide production incubated for 24 hrs measured after 18 hrs of A23187 challenge by 2,3-diaminonaphthalene assay; format: cell-based
T1 sequence (P29474 whole entry): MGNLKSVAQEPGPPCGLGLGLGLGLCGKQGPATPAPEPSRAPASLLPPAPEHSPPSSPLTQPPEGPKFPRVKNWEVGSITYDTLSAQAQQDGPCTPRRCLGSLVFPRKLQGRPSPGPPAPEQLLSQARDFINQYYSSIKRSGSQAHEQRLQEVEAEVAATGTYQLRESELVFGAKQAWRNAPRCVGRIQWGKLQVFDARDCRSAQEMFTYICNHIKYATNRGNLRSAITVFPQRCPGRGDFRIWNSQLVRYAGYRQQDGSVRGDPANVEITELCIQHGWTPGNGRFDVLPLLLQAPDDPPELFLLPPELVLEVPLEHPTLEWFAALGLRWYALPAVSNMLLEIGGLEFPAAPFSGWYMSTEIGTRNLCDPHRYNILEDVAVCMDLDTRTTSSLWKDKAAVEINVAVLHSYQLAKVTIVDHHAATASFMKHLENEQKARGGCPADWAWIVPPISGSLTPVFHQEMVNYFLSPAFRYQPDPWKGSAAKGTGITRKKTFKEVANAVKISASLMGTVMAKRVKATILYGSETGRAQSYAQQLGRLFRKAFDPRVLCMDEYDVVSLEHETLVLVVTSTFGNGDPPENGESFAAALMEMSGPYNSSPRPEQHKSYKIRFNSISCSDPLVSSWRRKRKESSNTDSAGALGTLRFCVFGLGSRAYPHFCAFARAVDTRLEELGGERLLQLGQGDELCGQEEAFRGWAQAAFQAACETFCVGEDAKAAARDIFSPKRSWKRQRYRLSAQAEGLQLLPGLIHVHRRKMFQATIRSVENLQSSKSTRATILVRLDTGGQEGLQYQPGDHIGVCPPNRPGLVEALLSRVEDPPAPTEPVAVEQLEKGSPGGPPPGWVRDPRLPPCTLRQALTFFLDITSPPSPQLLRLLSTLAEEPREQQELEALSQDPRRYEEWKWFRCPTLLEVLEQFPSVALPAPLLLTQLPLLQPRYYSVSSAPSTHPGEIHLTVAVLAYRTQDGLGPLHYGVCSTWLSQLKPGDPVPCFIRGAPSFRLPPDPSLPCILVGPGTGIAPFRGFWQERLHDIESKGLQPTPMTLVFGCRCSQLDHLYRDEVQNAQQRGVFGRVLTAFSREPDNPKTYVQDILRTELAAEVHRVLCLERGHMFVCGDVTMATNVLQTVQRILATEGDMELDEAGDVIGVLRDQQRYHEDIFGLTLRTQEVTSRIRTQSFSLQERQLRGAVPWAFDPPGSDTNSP
Outline: (§1)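 Transiently transfected cells plated at 5e5 cells/ml; compounds added immediately by pin transfer. Incubated 24 h with compound, then activated by ionophore (0.8 µM final). Fluorescence (ex 360/em 425 nm) read after raising pH with NaOH (0.12 N final). Values are mean of three experiments with SD. At 100 µM, <50% inhibition is reported as >100.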

[1] = biological target: T2, Nitric oxide synthase, inducible (Homo sapiens, UniProt P35228); test: Inhibition of human iNOS expressed in human HEK293 cells assessed as nitrite accumulation after 18 hrs by 2,3-diaminonapthalene assay; format: cell-based
T2 sequence (P35228 whole entry): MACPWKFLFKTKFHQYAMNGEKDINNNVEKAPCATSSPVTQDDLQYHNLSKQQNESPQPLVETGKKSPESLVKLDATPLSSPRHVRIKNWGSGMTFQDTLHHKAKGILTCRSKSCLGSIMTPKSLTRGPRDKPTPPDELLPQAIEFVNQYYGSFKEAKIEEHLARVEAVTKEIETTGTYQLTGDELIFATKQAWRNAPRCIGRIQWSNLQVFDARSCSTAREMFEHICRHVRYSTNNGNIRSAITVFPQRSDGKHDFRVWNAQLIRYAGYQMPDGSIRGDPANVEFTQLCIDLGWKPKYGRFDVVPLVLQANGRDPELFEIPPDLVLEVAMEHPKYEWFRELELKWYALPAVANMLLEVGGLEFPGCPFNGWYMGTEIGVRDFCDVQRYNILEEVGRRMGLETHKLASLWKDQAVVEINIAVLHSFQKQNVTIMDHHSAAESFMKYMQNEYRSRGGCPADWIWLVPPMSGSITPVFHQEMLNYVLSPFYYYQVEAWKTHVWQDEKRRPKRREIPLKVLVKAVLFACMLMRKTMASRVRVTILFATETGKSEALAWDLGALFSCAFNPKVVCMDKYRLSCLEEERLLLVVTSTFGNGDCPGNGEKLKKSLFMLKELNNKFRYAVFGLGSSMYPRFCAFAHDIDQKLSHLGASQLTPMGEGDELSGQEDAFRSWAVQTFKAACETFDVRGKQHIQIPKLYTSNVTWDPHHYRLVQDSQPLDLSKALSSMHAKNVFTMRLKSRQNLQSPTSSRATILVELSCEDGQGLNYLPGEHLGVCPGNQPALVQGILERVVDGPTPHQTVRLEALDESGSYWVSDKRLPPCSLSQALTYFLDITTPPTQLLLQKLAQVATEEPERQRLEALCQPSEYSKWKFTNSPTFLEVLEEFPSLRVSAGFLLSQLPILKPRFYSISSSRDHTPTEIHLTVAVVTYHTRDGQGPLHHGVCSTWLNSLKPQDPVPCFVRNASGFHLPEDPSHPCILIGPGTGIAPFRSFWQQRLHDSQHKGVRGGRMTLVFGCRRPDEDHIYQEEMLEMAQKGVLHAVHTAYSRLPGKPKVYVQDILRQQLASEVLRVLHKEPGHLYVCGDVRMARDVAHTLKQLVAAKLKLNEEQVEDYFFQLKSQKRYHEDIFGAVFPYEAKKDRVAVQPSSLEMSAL
Outline: as §1, with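 “18” for “24”, “for nitrite accumulation.” for “with compound, then activated by ionophore (0.8 µM final).”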

Nitric oxide synthase 1 [2] = biological target: T3, Nitric oxide synthase 1 (Homo sapiens, UniProt P29475); test: Inhibition of human nNOS expressed in HEK293 cells assessed as inhibition ionomycin-induced nitric oxide production incubated for 24 hrs measured after 18 hrs of ionomycin challenge by 2,3-diaminonaphthalene assay; format: cell-based; outline: as §1
T3 sequence (P29475 whole entry): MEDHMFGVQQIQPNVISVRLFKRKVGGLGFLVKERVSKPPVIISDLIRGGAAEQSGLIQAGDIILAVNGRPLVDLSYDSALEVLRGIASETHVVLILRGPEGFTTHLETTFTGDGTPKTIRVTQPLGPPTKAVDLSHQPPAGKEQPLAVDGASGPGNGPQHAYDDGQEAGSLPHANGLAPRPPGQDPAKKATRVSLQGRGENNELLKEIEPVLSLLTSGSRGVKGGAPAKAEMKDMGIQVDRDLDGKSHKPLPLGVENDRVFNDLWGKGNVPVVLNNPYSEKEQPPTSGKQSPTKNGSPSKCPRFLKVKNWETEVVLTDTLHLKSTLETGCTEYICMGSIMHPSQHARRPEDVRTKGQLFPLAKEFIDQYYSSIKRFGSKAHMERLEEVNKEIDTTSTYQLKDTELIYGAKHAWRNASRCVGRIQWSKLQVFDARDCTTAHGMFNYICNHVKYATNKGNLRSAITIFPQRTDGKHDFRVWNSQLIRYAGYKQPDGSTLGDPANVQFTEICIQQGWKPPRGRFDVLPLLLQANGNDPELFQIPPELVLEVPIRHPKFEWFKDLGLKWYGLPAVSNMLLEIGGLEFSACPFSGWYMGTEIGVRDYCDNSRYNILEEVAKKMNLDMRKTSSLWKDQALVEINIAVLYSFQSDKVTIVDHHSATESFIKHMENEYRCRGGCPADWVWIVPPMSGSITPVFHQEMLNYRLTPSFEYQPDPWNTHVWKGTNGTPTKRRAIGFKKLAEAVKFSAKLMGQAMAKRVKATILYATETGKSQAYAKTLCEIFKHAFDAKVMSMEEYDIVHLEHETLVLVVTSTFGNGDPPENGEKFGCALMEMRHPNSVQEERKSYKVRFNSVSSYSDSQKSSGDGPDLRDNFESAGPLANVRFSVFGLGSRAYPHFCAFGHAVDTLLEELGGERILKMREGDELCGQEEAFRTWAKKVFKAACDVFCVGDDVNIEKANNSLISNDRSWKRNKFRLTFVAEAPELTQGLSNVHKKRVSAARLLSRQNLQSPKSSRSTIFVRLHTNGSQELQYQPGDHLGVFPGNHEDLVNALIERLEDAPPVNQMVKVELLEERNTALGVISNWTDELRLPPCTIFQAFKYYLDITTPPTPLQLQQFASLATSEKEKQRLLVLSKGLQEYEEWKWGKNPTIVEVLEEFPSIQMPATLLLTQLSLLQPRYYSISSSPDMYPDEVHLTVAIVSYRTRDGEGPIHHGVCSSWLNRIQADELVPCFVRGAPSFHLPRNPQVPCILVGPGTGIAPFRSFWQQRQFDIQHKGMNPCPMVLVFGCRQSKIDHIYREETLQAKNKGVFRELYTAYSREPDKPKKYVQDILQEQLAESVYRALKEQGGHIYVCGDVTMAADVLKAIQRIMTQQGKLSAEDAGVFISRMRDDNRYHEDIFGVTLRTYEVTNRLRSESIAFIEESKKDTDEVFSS

Rattus norvegicus [3] = test: Antiinflammatory activity in Lewis rat assessed as inhibition of carrageenan-induced edema at 3 to 30 mg/kg, po administered 15 mins before carrageenan challenge measured after 5 hrs; format: functional, organism-based
Rattus norvegicus [4] = test: Analgesic activity in po dosed Lewis rat post operative brennan model assessed as incison-induced paw weight bearing response after 30 to 120 mins; format: functional, organism-based
Rattus norvegicus [5] = test: Antiinflammatory activity in Lewis rat assessed as inhibition of carrageenan-induced thermal hyperalgesia at 3 to 30 mg/kg, po administered 15 mins before carrageenan challenge measured after 5 hrs; format: functional, organism-based
Rattus norvegicus [6] = test: Antiinflammatory activity in po dosed Lewis rat endotoxemia model assessed as inhibition of LPS-induced plasma nitrate accumulation after 6 hrs; format: functional
[7] = biological target: T4, Nitric oxide synthase 3 (Homo sapiens) (UniProt P29474); test: Inhibition of human eNOS expressed in HEK293 cells assessed as inhibition A23187-induced nitric oxide production at 100 uM incubated for 24 hrs measured after 18 hrs of A23187 challenge by 2,3-diaminonaphthalene assay; format: cell-based; outline: as §1
T4 sequence (whole entry): T1 sequence (P29474 whole entry)

Nitric oxide synthase 1 [8] = biological target: T3, Nitric oxide synthase 1; test: Inhibition of human nNOS expressed in HEK293 cells assessed as inhibition ionomycin-induced nitric oxide production at 100 uM incubated for 24 hrs measured after 18 hrs of ionomycin challenge by 2,3-diaminonaphthalene assay; format: cell-based; outline: as §1
[9] = biological target: T2, Nitric oxide synthase, inducible; test: Inhibition of human iNOS
[10] = biological target: T5, Nitric oxide synthase, inducible (Mus musculus) (UniProt P29477); test: Inhibition of IFN-gamma/LPS-induced iNOS dimerization in mouse RAW264.7 cells by Western blot analysis; format: cell-based
T5 sequence (whole entry): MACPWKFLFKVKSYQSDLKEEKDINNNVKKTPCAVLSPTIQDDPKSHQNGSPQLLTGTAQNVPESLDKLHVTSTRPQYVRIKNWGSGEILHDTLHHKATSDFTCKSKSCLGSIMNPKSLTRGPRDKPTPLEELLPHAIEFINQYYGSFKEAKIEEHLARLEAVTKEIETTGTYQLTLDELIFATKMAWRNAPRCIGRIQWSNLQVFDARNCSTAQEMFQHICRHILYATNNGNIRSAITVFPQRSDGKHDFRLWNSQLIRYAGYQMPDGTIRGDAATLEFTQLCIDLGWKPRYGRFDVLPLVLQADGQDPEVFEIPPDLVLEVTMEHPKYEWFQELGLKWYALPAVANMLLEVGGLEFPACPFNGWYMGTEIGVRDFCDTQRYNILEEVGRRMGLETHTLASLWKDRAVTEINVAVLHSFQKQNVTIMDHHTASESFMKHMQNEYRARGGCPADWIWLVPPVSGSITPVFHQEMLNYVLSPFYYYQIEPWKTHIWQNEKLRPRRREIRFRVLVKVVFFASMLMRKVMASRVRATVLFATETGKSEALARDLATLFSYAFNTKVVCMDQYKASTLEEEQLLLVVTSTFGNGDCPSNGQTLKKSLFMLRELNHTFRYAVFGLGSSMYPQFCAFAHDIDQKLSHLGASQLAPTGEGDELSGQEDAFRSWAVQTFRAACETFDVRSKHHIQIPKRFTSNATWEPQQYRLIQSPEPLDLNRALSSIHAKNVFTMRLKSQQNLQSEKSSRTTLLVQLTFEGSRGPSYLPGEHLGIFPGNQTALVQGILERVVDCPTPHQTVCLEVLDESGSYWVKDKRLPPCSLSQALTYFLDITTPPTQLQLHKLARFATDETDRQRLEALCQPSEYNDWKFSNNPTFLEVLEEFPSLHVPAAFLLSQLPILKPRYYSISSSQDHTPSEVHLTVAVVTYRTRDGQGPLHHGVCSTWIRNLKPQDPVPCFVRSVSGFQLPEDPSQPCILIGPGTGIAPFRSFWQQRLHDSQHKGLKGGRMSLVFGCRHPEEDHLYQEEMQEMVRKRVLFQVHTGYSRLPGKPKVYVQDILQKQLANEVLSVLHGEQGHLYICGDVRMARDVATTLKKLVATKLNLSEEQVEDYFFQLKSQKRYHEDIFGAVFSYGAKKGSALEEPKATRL
Outline: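 RAW 264.7 cells seeded at 1.8 × 10⁶ cells/well and incubated 5 h. Then stimulated overnight with murine IFN-γ (100 U/mL final) and LPS (2 µg/mL final) plus 10 µM compound or vehicle (0.1% DMSO final). Lysates protein-normalized, run on 4–20% Tris–glycine gel under low-temperature SDS–PAGE in a cold room. Blotted with mouse anti-iNOS, read by infrared imaging.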

[11] = biological target: T2, Nitric oxide synthase, inducible; test: Inhibition of human iNOS expressed in human HEK293 cells assessed as nitrite accumulation at 100 uM after 18 hrs by 2,3-diaminonapthalene assay; format: cell-based
Outline: as §1, with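 “18” for “24”, “for nitrite accumulation.” for “with compound, then activated by ionophore (0.8 µM final).”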

pEC50 (Nitric oxide synthase 3) | pEC50 [1] | pEC50 (Nitric oxide synthase 1 [2]) | inhibition [7] | inhibition (Nitric oxide synthase 1 [8]) | pIC50 [9] | inhibition [10] | inhibition [11] | SMILES | inhibition (Rattus norvegicus [3]) | Activity (Rattus norvegicus [4]) | inhibition (Rattus norvegicus [5]) | ED50 (Rattus norvegicus [6])
< 4.00 | < 4.00 | < 4.00 | < 50% | < 50% | < 4.00 | Active | < 50% | CN(CCCNCc1ccccc1)c1nc(-n2ccnc2)ns1 | – | – | – | –
< 4.00 | 8.10 | 4.76 | – | – | 8.15 | Active | – | CN(CCCNCc1ccc2c(c1)OCO2)c1nc(-n2ccnc2)ns1 [KD7040] | – | – | – | –

Further lines, the compound ahead of its results:

SMILES | pEC50 (Nitric oxide synthase 3) | pEC50 [1] | pEC50 (Nitric oxide synthase 1 [2]) | inhibition [7] | inhibition (Nitric oxide synthase 1 [8]) | pIC50 [9] | inhibition [10] | inhibition [11] | inhibition (Rattus norvegicus [3]) | Activity (Rattus norvegicus [4]) | inhibition (Rattus norvegicus [5]) | ED50 (Rattus norvegicus [6])
Cc1cc(C(C)(C)NCCNCc2ccc3c(c2)OCO3)nc(-n2ccnc2)n1 | < 4.00 | 5.64 | < 4.00 | < 50% | < 50% | – | – | – | Active | Active | Active | 9.3 mg/kg
Cc1cc(N(C)CCCNCc2ccc3c(c2)OCO3)nc(-n2ccnc2)n1 | – | – | – | – | – | 8.00 | Active | – | – | – | – | –
Cc1cc(N(C)CCCNCc2ccc3c(c2)OCO3)nc(-n2cccc2)n1 | – | – | – | – | – | < 4.00 | inactive | – | – | – | – | –
